How the values were obtained:
[1] = Total drug recovery in healthy human at 1500 mg, iv infusion for 1 hr as single dose after 264 hrs; format: ADME, organism-based; settings: in vivo, read-out: Drug recovery
Method in brief: (§1)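 Six healthy adult males, fasted ≥10 h, got one 1500 mg [14C]GSK2251052 dose ([…], 0.56 MBq) as a constant-rate 1-h IV infusion in 0.9% NaCl. Urine was collected at 0–6, 6–12 and 12–24 h, then in 24-h blocks to 336 h; feces in 24-h blocks. Urine was counted directly by LSC; feces were homogenized and combusted in duplicate before LSC. Cumulative recovery is given as mean % of dose.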

Plasma [2] = experiment: Volume of distribution at steady state in healthy human plasma assessed as radioactivity at 1500 mg, iv infusion for 1 hr as single dose; format: ADME, organism-based; settings: in vivo
Method in brief: (§2)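 Healthy males got a 1500 mg [14C] dose as a 1-h IV infusion. K2EDTA blood was taken at serial times to 336 h. Radioactivity in blood and plasma was measured by LSC; plasma below 870 ng eq/ml was re-measured by accelerator mass spectrometry. Vss = CL × MRT, with CL = dose/AUC(0-∞), from noncompartmental analysis on actual times.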

Plasma [3] = experiment: Cmax in healthy human plasma assessed as radioactivity at 1500 mg, iv infusion for 1 hr as single dose; format: ADME, organism-based; parameters: dose 1500 mg, route intravenous; settings: in vivo
Method in brief: (§3)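 Six fasted healthy men received 1500 mg [14C]GSK2251052 as a 1-h i.v. infusion. Blood and plasma were sampled from predose to 336 h after infusion start. Radioactivity was counted by LSC; plasma below 870 ng eq/ml was reanalysed by accelerator MS, with predose background subtracted. Noncompartmental analysis used actual sampling times, linear-up/log-down trapezoids and CL = dose/AUC(0-∞).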

Liver cytosol = experiment: Drug metabolism in human liver cytosol assessed as (S)-3-(3-(aminomethyl)-1-hydroxy-1,3-dihydrobenzo[c][1,2]oxaborol-7-yloxy)propanoicacid formation at 50 to 500 uM after 3 hrs by liquid scintillation counting in presence of NAD+; format: ADME
Method in brief: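 [14C]GSK2251052 was incubated in triplicate for 1 or 3 h at 37°C with 4 mg/ml S9 (monkey liver, lung or kidney; human liver), liver cytosol or liver microsomes and 7.5 mM NAD+. Buffer was pyrophosphate at pH 7.4, 8.4 or 8.8. Controls lacked cofactor or enzyme. Reactions were quenched with acetonitrile, counted by LSC, and pooled for radio-HPLC.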

[4] = Drug recovery in healthy human urine at 1500 mg, iv infusion for 1 hr as single dose after 264 hrs; format: ADME, organism-based; settings: read-out: Drug recovery
Liver microsome = experiment: Drug metabolism in human liver microsomes assessed as (S)-3-(3-(aminomethyl)-1-hydroxy-1,3-dihydrobenzo[c][1,2]oxaborol-7-yloxy)propanoicacid formation at 50 to 500 uM after 3 hrs by liquid scintillation counting in presence of NADPH regeneration system; format: ADME
[5] = Drug recovery in healthy human feces at 1500 mg, iv infusion for 1 hr as single dose after 96 hrs; format: ADME, organism-based; settings: read-out: Drug recovery
[6] = Drug recovery in healthy human urine at 1500 mg, iv infusion for 1 hr as single dose after 48 hrs; format: ADME, organism-based; settings: read-out: Drug recovery
Plasma [7] = experiment: AUC (0 to infinity) in healthy human plasma assessed as radioactivity at 1500 mg, iv infusion for 1 hr as single dose; format: ADME, organism-based; parameters: dose 1500 mg, time infinity, route intravenous; settings: in vivo; method in brief: as §3
[8] = Drug recovery in healthy human feces at 1500 mg, iv infusion for 1 hr as single dose after 336 hrs; format: ADME, organism-based; settings: read-out: Drug recovery
[9] = Drug recovery in healthy human urine at 1500 mg, iv infusion for 1 hr as single dose after 216 hrs; format: ADME, organism-based; settings: read-out: Drug recovery
[10] = Total drug recovery in healthy human at 1500 mg, iv infusion for 1 hr as single dose after 168 hrs; format: ADME, organism-based; settings: in vivo, read-out: Drug recovery
[11] = Drug recovery in healthy human feces at 1500 mg, iv infusion for 1 hr as single dose after 240 hrs; format: ADME, organism-based; settings: faeces, read-out: Drug recovery
[12] = Drug recovery in healthy human feces at 1500 mg, iv infusion for 1 hr as single dose after 192 hrs; format: ADME, organism-based; settings: faeces, read-out: Drug recovery
[13] = Total drug recovery in healthy human at 1500 mg, iv infusion for 1 hr as single dose after 312 hrs; format: ADME, organism-based; settings: in vivo, read-out: Drug recovery; method in brief: as §1
[14] = Drug recovery in healthy human feces at 1500 mg, iv infusion for 1 hr as single dose after 312 hrs; format: ADME, organism-based; settings: read-out: Drug recovery
[15] = Drug metabolism in healthy human urine assessed as (S)-3-(3-(aminomethyl)-1-hydroxy-1,3-dihydrobenzo[c][1,2]oxaborol-7-yloxy)propanoicacid formation at 1500 mg, iv infusion for 1 hr as single dose by mass spectrometry; format: ADME, organism-based; settings: in vivo
Method in brief: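 Urine was collected through 336 h after a 1500 mg [14C] i.v. 1-h infusion to six men. Samples were pooled by weight (0–120 h per subject; 120–336 h composite) and centrifuged. Profiling used HPLC (Atlantis T3, ammonium acetate pH 4.5/methanol, 30°C) with fraction radioactivity counting. Identity came from Orbitrap positive-ion accurate mass. Values were given as % dose, corrected for recovery.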

[16] = Drug recovery in healthy human feces at 1500 mg, iv infusion for 1 hr as single dose after 168 hrs; format: ADME, organism-based; settings: faeces, read-out: Drug recovery
Blood [17] = experiment: Clearance in healthy human whole blood assessed as radioactivity at 1500 mg, iv infusion for 1 hr as single dose; format: ADME, organism-based; settings: in vivo; method in brief: as §3
[18] = Total drug recovery in healthy human at 1500 mg, iv infusion for 1 hr as single dose after 72 hrs; format: ADME, organism-based; settings: in vivo, read-out: Drug recovery; method in brief: as §1
Blood [19] = experiment: Volume of distribution at steady state in healthy human whole blood assessed as radioactivity at 1500 mg, iv infusion for 1 hr as single dose; format: ADME, organism-based; settings: in vivo; method in brief: as §2
[20] = Drug recovery in healthy human feces assessed as total radioactivity at 1500 mg, iv infusion for 1 hr as single dose after 120 to 336 hrs by HPLC method; format: ADME, organism-based; settings: in vivo, in the assay text read “0 to 120 hrs” for “120 to 336 hrs”
Method in brief: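 Feces were collected at 24-h intervals through 336 h after a 1500 mg [14C] i.v. 1-h infusion. Samples were homogenised with water and duplicate aliquots combusted for LSC. For profiling, 0–120 h pools were extracted twice with acetonitrile:methanol:water:formic acid, reconstituted, and analysed by radio-HPLC. Values were reported as % dose.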

[21] = Drug recovery in healthy human feces at 1500 mg, iv infusion for 1 hr as single dose after 288 hrs; format: ADME, organism-based; settings: faeces, read-out: Drug recovery
[22] = Drug recovery in healthy human feces at 1500 mg, iv infusion for 1 hr as single dose after 48 hrs; format: ADME, organism-based; settings: read-out: Drug recovery
[23] = Total drug recovery in healthy human at 1500 mg, iv infusion for 1 hr as single dose after 96 hrs; format: ADME, organism-based; settings: in vivo, read-out: Drug recovery; method in brief: as §1
Plasma [24] = experiment: Tmax in healthy human plasma assessed as radioactivity at 1500 mg, iv infusion for 1 hr as single dose; format: ADME, organism-based; settings: in vivo
Method in brief: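 Healthy men got a single 1500 mg [14C] dose by 1 h i.v. infusion. K2EDTA blood was sampled up to 336 h. Radioactivity in blood and plasma was measured by LSC, with AMS for plasma below LLQ. Parent and M3 were measured by LC/MS/MS (5–10,000 ng/ml range). Noncompartmental analysis used actual times, with t1/2 = ln2/λz and Tmax observed directly, timed from infusion start.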

[25] = Drug recovery in healthy human urine at 1500 mg, iv infusion for 1 hr as single dose after 168 hrs; format: ADME, organism-based; settings: read-out: Drug recovery

Cl.N[14CH2][C@H]1OB(O)c2c(OCCCO)cccc21
dose excreted at 264 h [1]: 97%
Vdss (Plasma [2]): 348 L
Cmax (Plasma [3]): 24.3 µg/mL
Drug metabolism (Liver cytosol): metabolite_not_detected
dose excreted at 264 h [4]: 89.3%
Drug metabolism (Liver microsome): metabolite_not_detected
dose excreted at 96 h [5]: 6.4%
dose excreted at 48 h [6]: 69.2%
AUC (Plasma [7]): 195 µg·h/mL
dose excreted at 336 h [8]: 7.6%
dose excreted at 216 h [9]: 88.2%
dose excreted at 168 h [10]: 94%
dose excreted at 240 h [11]: 7.6%
dose excreted at 192 h [12]: 7.6%
dose excreted at 312 h [13]: 97.8%
dose excreted at 312 h [14]: 7.6%
Drug recovery [15]: metabolite_detected
dose excreted at 168 h [16]: 7.6%
CL (Blood [17]): 7.79 L/h
dose excreted at 72 h [18]: 81.2%
Vdss (Blood [19]): 116 L
Drug recovery [20]: 6%
dose excreted at 288 h [21]: 7.6%
dose excreted at 48 h [22]: 1.3%
dose excreted at 96 h [23]: 87.5%
Tmax (Plasma [24]): 55 min
dose excreted at 168 h [25]: 86.4%
